Reference: ChEMBL document CHEMBL3352174, “Identification of a New RXRα Antagonist Targeting the Coregulator-Binding Site” (ACS Med Chem Lett, 2014)
Calls of active or inactive are those of the source. The calls are words filed in the database; no cut-off is given here.

Columns and labels:
[1] = target: T1, Retinoic acid receptor RXR-alpha (Homo sapiens) (UniProt P19793); assay: Antagonist activity against RXRalpha in TNFalpha-stimulated human PC3 cells assessed as inhibition of AKT phosphorylation at 5 and 10 uM pre-treated for 24 hrs before TNFalpha addition by Western blotting method; format: cell-based; details: PC-3
T1 sequence (whole entry): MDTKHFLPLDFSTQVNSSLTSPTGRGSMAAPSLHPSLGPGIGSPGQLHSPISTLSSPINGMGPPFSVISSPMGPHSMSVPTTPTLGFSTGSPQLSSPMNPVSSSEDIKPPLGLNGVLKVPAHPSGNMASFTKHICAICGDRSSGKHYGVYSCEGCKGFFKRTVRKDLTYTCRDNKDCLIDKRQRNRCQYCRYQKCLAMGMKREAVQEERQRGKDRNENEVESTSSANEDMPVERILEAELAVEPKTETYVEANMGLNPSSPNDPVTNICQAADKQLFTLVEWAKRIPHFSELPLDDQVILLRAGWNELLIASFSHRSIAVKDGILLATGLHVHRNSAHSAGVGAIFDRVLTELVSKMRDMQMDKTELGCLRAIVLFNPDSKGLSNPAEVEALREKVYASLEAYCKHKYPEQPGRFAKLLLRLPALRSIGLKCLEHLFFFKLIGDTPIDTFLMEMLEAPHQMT

HepG2 = assay: Induction of apoptosis in TNFalpha-stimulated human HepG2 cells assessed as PARP cleavage at 5 and 10 uM pre-treated for 24 hrs before TNFalpha addition by immunoblotting method; format: functional, cell-based
Method in brief: (§1)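 A549 or HepG2 cells were treated with compound for 24 h, with or without subsequent TNFα (20 ng/mL) for 30 min. Lysates were immunoblotted for PARP cleavage as the apoptosis marker. One of three to five similar experiments shown.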

[2] = target: T1, Retinoic acid receptor RXR-alpha (Homo sapiens); assay: Antagonist activity against RXRalpha in TNFalpha-stimulated human HepG2 cells assessed as inhibition of AKT phosphorylation at 5 and 10 uM pre-treated for 24 hrs before TNFalpha addition by Western blotting method; format: cell-based
Method in brief: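 A549 or HepG2 cells were exposed to compound for 24 h, then with or without TNFα (20 ng/mL) for 30 min more. Lysates were immunoblotted for AKT activation. One of three to five similar experiments shown.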

A549 [3] = assay: Induction of apoptosis in TNFalpha-stimulated human A549 cells assessed as PARP cleavage at 5 and 10 uM pre-treated for 24 hrs before TNFalpha addition by immunoblotting method; format: functional, cell-based; method in brief: as §1
MCF7 = assay: Growth inhibition of tRXRalpha stably expressing human MCF7 cells at 2 to 10 uM after 48 hrs by MTT assay; format: functional, cell-based
[4] = target: T1, Retinoic acid receptor RXR-alpha (Homo sapiens); assay: Antagonist activity against RXRalpha in human pancreatic cancer cells assessed as inhibition of AKT phosphorylation at 5 and 10 uM after 24 hrs by Western blotting method; format: cell-based; details: Cancer cell lines
[5] = target: T2, Estrogen receptor (Homo sapiens) (UniProt P03372); assay: Antagonist activity against estrogen receptor ligand binding domain (unknown origin) expressed in human MCF7 cells assessed as inhibition of propyl pyrazole-induced receptor transactivation at 10 uM after 18 hrs by luciferase reporter gene based mammalian one-hybrid assay; format: cell-based
T2 sequence (whole entry): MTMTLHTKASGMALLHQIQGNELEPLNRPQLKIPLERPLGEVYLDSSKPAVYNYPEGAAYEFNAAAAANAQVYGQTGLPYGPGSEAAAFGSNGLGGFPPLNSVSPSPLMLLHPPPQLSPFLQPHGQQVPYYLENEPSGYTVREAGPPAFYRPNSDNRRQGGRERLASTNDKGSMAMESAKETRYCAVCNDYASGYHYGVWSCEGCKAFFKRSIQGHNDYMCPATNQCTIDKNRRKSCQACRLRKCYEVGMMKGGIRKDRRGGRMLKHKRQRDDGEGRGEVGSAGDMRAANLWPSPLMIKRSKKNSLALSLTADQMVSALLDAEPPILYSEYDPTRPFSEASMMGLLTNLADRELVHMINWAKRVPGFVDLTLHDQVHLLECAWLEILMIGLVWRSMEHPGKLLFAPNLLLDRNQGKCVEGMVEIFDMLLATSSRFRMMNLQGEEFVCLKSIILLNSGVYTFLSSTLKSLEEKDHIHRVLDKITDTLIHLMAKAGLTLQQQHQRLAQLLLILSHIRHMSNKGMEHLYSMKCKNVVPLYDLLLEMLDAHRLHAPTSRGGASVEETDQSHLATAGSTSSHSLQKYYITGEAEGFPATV
Method in brief: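 MCF-7 cells co-transfected with pG5-Luc and the pBind-LBD fusion: Nur77, RARγ or ER. Agonists were all-trans-RA 10⁻⁷ M for RARγ and Nur77, and propyl pyrazole triol 10 μM for ER. Compound at 10 μM for 18 h. Dual-luciferase read-out normalized to Renilla. Mean ± SD.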

A549 [6] = assay: Induction of apoptosis in human A549 cells assessed as PARP cleavage at 5 and 10 uM by immunoblotting method; format: functional, cell-based; method in brief: as §1
[7] = target: T3, Retinoic acid receptor RXR-beta (Homo sapiens) (UniProt P28702); assay: Antagonist activity against RXRbeta ligand binding domain (unknown origin) expressed in human HEK293T cells assessed as inhibition of 9-cis-RA-induced receptor transactivation at 2 and 10 uM after 18 hrs by luciferase reporter gene based mammalian one-hybrid assay; format: cell-based; details: HEK-293T
T3 sequence (whole entry): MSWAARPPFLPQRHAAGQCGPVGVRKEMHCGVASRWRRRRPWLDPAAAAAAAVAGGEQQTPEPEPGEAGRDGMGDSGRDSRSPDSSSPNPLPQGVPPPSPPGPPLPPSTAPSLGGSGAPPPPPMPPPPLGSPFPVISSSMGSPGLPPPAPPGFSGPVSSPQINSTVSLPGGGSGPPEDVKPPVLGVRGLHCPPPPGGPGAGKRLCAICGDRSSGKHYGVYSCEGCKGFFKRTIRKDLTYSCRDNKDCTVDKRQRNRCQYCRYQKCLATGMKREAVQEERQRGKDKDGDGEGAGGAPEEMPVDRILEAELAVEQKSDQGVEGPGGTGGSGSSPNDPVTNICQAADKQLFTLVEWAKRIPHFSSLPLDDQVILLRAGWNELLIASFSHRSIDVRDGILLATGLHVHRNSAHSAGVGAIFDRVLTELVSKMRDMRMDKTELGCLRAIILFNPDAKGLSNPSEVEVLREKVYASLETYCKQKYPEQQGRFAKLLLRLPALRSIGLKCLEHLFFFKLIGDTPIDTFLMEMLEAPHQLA

Structure (SMILES): Cc1cc(=O)oc2c(/C=N/NC(=O)CSc3nc4ccccc4s3)c(O)ccc12
- inhibition [1]: Active
- Activity (HepG2): Active
- inhibition [2]: Active
- Activity (A549 [3]): Active
- growth inhibition (GI) (MCF7): Active
- inhibition [4]: Active
- inhibition [5]: inactive
- Activity (A549 [6]): Active
- inhibition [7]: Active
